Results reported in ChEMBL document CHEMBL4765490 (J Med Chem, 2021).
Values belong to the molecule of their own block, whether it stands above or below them.

Key:
[1] = Inhibition of PKA (unknown origin) incubated for 30 mins using REBtide substrate by ADP-Glo assay; parameters: species or system Homo sapiens
Summary of the method: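 ADP-Glo reagent was added for 40 min, then detection reagent for 30 min, and luminescence was read. Three experiments in duplicate; curves fitted as for GRK.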

[2] = target: G protein-coupled receptor kinase 6 (Homo sapiens) (UniProt P43250); assay: Inhibition of GRK6 (unknown origin) at 1 uM relative to control
G protein-coupled receptor kinase 6 (Homo sapiens), sequence (P43250 whole entry, looked up): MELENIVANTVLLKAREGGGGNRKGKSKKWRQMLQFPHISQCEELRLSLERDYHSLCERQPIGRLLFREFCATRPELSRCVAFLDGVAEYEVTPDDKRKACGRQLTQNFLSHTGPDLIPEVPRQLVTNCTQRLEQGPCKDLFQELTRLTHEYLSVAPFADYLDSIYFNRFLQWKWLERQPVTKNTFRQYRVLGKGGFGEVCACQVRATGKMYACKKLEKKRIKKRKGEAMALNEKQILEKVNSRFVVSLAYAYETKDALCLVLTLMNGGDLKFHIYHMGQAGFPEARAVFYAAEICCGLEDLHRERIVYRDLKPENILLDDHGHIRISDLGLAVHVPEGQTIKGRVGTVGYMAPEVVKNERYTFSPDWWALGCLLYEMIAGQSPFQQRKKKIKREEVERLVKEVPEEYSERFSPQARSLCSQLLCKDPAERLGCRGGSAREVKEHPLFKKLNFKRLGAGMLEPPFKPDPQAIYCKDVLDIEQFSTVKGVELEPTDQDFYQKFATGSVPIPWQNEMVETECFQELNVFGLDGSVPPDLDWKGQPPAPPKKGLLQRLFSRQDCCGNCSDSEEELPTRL

[3] = target: T1, G protein-coupled receptor kinase 5 (Homo sapiens, UniProt P34947); assay: Covalent inhibition of GRK5 (unknown origin) using porcine brain tubulin as substrate by [gamma32P]ATP based radiometric assay
Target sequence in this assay (P34947 whole entry): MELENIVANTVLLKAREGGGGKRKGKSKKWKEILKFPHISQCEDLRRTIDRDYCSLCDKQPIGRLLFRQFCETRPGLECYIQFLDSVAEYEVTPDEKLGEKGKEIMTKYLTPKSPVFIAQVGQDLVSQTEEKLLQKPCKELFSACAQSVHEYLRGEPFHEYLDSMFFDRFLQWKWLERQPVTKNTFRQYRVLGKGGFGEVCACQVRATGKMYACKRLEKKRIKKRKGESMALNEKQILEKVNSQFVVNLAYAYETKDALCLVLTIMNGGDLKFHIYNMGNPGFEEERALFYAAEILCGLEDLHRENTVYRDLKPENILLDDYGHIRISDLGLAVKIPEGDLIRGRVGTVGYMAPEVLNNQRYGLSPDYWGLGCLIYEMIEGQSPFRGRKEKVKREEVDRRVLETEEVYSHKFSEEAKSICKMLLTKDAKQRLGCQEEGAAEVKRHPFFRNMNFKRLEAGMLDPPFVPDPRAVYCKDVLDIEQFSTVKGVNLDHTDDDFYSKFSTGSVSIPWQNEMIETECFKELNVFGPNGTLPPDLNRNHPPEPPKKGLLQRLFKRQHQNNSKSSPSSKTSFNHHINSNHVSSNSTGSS

[4] = target: T2, G protein-coupled receptor kinase 3 (Homo sapiens) (UniProt P35626); assay: Inhibition of GRK3 (unknown origin) at 1 uM relative to control; conditions: time 3-5 min
T2 sequence (whole entry): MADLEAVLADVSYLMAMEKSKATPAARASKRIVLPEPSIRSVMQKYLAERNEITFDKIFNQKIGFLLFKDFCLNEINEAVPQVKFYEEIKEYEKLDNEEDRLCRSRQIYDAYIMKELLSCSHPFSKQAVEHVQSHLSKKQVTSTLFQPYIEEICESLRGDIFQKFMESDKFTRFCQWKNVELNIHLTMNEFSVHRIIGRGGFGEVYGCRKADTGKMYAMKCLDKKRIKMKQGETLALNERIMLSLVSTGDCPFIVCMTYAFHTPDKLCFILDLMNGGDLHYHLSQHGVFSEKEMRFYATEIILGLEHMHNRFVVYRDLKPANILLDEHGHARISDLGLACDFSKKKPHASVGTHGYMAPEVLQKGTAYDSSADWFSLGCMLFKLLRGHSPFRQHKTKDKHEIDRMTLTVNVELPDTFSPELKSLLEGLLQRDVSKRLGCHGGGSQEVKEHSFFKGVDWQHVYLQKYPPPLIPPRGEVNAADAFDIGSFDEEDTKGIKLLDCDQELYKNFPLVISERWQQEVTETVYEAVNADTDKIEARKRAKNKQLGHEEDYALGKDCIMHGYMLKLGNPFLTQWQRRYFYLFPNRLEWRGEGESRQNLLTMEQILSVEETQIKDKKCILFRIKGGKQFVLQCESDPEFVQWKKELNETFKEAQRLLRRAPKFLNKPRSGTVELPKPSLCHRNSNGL

[5] = target: T1, G protein-coupled receptor kinase 5
Target sequence in this assay (P34947 whole entry, looked up): as the sequence (P34947 whole entry) above

[6] = target: T3, Beta-adrenergic receptor kinase 1 (Bos taurus, UniProt P21146); assay: Inhibition of bovine GRK2 using porcine brain tubulin as substrate incubated for 3 to 5 mins by [gamma32P]ATP based radiometric assay
T3 sequence (P21146 whole entry): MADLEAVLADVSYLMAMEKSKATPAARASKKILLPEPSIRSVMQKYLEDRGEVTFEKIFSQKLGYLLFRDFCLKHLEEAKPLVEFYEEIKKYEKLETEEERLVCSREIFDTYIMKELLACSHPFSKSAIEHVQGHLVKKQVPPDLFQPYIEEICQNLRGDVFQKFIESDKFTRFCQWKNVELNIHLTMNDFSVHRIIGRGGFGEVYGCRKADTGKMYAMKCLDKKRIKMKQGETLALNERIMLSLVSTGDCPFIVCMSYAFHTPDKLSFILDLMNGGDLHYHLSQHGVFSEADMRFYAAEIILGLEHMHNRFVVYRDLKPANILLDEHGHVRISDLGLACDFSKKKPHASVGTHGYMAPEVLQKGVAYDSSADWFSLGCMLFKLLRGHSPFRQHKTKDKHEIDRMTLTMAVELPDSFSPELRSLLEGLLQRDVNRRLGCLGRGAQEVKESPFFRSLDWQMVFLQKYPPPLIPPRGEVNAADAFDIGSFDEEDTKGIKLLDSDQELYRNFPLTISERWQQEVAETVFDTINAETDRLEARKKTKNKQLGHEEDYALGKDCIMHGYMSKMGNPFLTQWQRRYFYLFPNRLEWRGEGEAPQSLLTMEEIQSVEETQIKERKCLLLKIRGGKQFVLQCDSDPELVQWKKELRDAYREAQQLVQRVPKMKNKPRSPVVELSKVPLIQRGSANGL

[7] = Metabolic stability in human liver microsomes assessed as half life at 100 uM in presence of NADPH by LC-MS/MS analysis; format: ADME, Microsome
Summary of the method: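 Stock in DMSO (1 mM) was diluted to a 100 μM working solution in 0.1 M phosphate buffer with 3.3 mM MgCl2. Microsomes (20 mg/mL) were primed with NADPH at 37 °C for 3 min, then dosed with compound. Samples were taken at 0, 5, 10, 15, 30, 45 and 60 min and stopped with cold acetonitrile containing internal standard. Protein was spun out before analysis.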

[8] = target: T1, G protein-coupled receptor kinase 5; assay: Inhibition of human GRK5 using porcine brain tubulin as substrate incubated for 3 to 5 mins by [gamma32P]ATP based radiometric assay
Target sequence in this assay (P34947 whole entry): as the sequence (P34947 whole entry) above

[9] = Thermodynamic solubility of compound in phosphate buffer at 6 pH by shake flask method; format: physicochemical; conditions: pH 6, read-out: Therm_solubility

IC50 [1]: > 250 µM
SMILES: C=CCNC(=O)c1c(C)[nH]c(/C=C2\C(=O)Nc3ccc(C(=O)N[C@H](C)c4ccccc4)cc32)c1C

IC50 [1]: > 250 µM
SMILES: CCN(CC)CCNC(=O)c1c(C)[nH]c(/C=C2\C(=O)Nc3ccc(C(=O)N[C@H](C)c4ccccc4)cc32)c1C

inhibition [2]: 94%
SMILES: C#CCNC(=O)c1c(C)[nH]c(/C=C2\C(=O)Nc3ccc(C(=O)N[C@H](C)c4ccccc4)cc32)c1C

IC50 [6]: 130 µM
IC50 [1]: > 250 µM
SMILES: C#CCCNC(=O)c1c(C)[nH]c(/C=C2\C(=O)Nc3ccc(C(=O)N[C@H](C)c4ccccc4)cc32)c1C (mixture of isomers)

IC50 [8]: 1.94 µM
SMILES: C=CCCNC(=O)c1c(C)[nH]c(/C=C2\C(=O)Nc3ccc(C(=O)N[C@H](C)c4ccccc4)cc32)c1C (mixture of isomers)

solubility thermodynamic [9]: 0.35 mg/mL
SMILES: CCN(CC)CCNC(=O)c1c(C)[nH]c(/C=C2\C(=O)Nc3ccc(F)cc32)c1C (mixture of isomers) [SUNITINIB]

The remaining lines, values behind:

SMILES: CC1=C(C(=O)Nc2ccc3[nH]ncc3c2)C(c2ccc(F)c(C(=O)NCc3ccccn3)c2)NC(=O)N1 (centres undefined)
IC50 [1]: > 250 µM

SMILES: Cc1[nH]c(/C=C2\C(=O)Nc3ccc(C(=O)N[C@H](C)c4ccccc4)cc32)c(C)c1NC(=O)/C(C#N)=C/C(C)(C)C
IC50 [1]: > 250 µM

SMILES: Cc1[nH]c(/C=C2\C(=O)Nc3ccc(C(=O)N[C@H](C)c4ccccc4)cc32)c(C)c1NC(=O)C(O)CCl (some centres undefined)
IC50 [1]: > 250 µM

SMILES: Cc1[nH]c(/C=C2\C(=O)Nc3ccc(C(=O)N[C@H](C)c4ccccc4)cc32)c(C)c1NC(=O)CBr (mixture of isomers)
Ki [3]: 0.11 µM
Ratio IC50 (Homo sapiens): 5
inhibition [4]: 21%
inhibition [2]: 97%
IC50 [1]: > 250 µM
Kinact [5]: > 1 min⁻¹

SMILES: Cc1[nH]c(/C=C2\C(=O)Nc3ccc(C(=O)N[C@H](C)c4ccccc4)cc32)c(C)c1NC(=O)CCl (mixture of isomers)
t1/2 [7]: 13.3 min
IC50 [1]: > 250 µM

SMILES: Fc1ccc([C@@H]2CCNC[C@H]2COc2ccc3c(c2)OCO3)cc1 [PAROXETINE]
IC50 [1]: 850 µM
